This note sets out measurements from ChEMBL document CHEMBL4834401, “Structure-Activity Relationship Studies of Coumarin-like Diacid Derivatives as Human G Protein-Coupled Receptor-35 (hGPR35) Agonists and a Consequent New Design Principle” (J Med Chem, 2021).

Molecules are shown by their SMILES. pEC50, pIC50: −log10 of the molar value. Calls of active or inactive are those of the source. The rule behind the calls is not given here.

The target in assay [1] is T1, G-protein coupled receptor 35 (Homo sapiens, UniProt Q9HC97). As to the kind of experiment: Agonist activity at human GPR35 receptor expressed in HEK293T cells co-expressing beta-arrestin2 assessed as induction of beta-arrestin2 recruitment by BRET assay. It counts as functional, cell-based.
T1 sequence (Q9HC97 whole entry): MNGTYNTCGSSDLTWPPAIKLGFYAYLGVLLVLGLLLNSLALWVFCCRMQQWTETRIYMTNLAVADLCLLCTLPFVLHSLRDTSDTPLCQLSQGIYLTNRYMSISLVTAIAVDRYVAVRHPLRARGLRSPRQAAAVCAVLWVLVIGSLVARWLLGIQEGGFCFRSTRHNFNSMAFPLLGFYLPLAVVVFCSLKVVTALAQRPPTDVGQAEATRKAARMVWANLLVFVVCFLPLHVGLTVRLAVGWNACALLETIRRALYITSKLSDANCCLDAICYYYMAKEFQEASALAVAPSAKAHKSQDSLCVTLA
The target in assay [2] is T1, G-protein coupled receptor 35. Briefly: Agonist activity at human GPR35 receptor expressed in HT-29 cells assessed as reduction in dynamic mass redistribution response in presence of GPR35 antagonist ML-145 by DMR assay. It counts as functional, cell-based.
For assay [3] the target is unchanged. Briefly: Agonist activity at human GPR35 receptor expressed in HT-29 cells assessed as dynamic mass redistribution response by DMR assay. The class given is functional, cell-based.
Assay [4] has the same target. As to the kind of experiment: Agonist activity at human GPR35 receptor expressed in HT-29 cells assessed as desensitization of zaprinast-induced DMR response preincubated for 1 hr followed by zaprinast stimulation by DMR desensitization assay. The class given is functional, cell-based.
The target in assay [5] is D(2) dopamine receptor (Homo sapiens) (UniProt P14416). Briefly: Agonist activity at dopamine D2 receptor (unknown origin) at 1 uM. It counts as functional. The method, boiled down:
(§1)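 Each receptor was expressed separately in its own cell line, and compounds were added at 1 μM. Cells were seeded on biosensor plates and grown overnight to a confluent monolayer. They were then washed, kept in Hank's balanced salt solution, and equilibrated 1 h in the reader. After a 2 min baseline, the label-free dynamic mass redistribution (DMR) response was recorded immediately after compound addition.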

For assay [6], the target named is Muscarinic acetylcholine receptor M3 (Homo sapiens) (UniProt P20309). As to the kind of experiment: Agonist activity at muscarinic M3 receptor (unknown origin) at 1 uM. The class given is functional. The method, boiled down: as §1
Sequence of Muscarinic acetylcholine receptor M3 (Homo sapiens) (P20309 whole entry, looked up): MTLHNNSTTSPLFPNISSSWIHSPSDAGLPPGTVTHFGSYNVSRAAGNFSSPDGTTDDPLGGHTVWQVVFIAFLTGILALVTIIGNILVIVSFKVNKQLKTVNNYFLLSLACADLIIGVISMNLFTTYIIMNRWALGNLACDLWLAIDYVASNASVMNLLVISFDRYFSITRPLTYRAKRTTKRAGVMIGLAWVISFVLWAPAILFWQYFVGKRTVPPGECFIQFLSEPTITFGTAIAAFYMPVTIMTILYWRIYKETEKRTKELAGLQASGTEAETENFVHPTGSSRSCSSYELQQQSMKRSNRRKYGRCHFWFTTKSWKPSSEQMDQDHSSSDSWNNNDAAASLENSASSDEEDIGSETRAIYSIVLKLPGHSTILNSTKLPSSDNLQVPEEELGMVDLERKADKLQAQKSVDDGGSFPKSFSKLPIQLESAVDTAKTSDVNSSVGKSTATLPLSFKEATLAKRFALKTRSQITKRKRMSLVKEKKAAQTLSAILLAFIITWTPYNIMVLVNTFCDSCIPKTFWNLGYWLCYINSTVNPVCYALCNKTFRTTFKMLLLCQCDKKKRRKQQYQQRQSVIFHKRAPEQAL
Assay [7] deals with T1, G-protein coupled receptor 35. As to the kind of experiment: Agonist activity at human GPR35 receptor expressed in CHO-K1 cells assessed as dynamic mass redistribution response by DMR assay. The class given is functional, cell-based.
In assay [8] the target is T2, Free fatty acid receptor 4 (Homo sapiens) (UniProt Q5NUL3).
T2 sequence (whole entry): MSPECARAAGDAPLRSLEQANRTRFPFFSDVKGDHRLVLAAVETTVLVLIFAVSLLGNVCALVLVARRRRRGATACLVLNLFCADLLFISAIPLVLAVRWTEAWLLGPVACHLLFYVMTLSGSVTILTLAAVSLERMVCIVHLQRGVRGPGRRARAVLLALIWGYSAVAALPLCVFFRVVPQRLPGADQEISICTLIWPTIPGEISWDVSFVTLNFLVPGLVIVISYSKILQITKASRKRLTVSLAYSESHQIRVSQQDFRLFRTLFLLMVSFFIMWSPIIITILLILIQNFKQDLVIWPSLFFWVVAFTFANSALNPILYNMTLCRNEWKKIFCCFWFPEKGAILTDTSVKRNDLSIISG
As to the kind of experiment: Agonist activity at FFA4 receptor (unknown origin) at 1 uM. The class given is functional. The method, boiled down:
as §1

Assay [9] concerns the target T1, G-protein coupled receptor 35. As to the kind of experiment: Agonist activity at human GPR35 receptor expressed in CHO-K1 cells assessed as desensitization of zaprinast-induced DMR response preincubated for 1 hr followed by zaprinast stimulation by DMR desensitization assay. The class given is functional, cell-based.
The target in assay [10] is Mu-type opioid receptor (Homo sapiens) (UniProt P35372). Briefly: Agonist activity at mu-opioid receptor (unknown origin) at 1 uM. The class given is functional. The method, boiled down:
as §1

Assay [11] addresses Histamine H1 receptor (Homo sapiens) (UniProt P35367). Briefly: Agonist activity at histamine H1 receptor receptor (unknown origin) at 1 uM.

Sequence of Mu-type opioid receptor (Homo sapiens) (P35372 whole entry): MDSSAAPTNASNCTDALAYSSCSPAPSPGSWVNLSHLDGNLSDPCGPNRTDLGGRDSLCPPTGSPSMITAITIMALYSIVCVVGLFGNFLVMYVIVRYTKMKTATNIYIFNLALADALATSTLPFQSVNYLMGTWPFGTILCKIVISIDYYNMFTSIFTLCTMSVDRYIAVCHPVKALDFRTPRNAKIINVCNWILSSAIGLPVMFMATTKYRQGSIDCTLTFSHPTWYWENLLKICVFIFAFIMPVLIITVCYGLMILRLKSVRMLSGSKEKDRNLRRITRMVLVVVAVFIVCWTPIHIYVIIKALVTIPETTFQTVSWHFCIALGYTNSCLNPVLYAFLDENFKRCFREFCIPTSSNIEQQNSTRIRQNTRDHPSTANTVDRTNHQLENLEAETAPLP
Sequence of D(2) dopamine receptor (Homo sapiens) (P14416 whole entry): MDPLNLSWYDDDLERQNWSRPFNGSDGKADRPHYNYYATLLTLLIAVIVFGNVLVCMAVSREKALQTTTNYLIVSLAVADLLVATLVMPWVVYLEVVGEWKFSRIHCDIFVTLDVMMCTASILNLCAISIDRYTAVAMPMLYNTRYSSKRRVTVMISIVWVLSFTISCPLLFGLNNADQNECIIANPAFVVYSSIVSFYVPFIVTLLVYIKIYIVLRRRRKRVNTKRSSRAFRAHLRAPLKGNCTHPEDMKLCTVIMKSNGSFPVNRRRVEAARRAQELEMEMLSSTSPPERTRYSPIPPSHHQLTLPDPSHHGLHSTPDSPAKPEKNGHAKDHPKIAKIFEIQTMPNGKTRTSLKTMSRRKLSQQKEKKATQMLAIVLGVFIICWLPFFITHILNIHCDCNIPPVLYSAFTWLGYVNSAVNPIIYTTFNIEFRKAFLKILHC
Sequence of Histamine H1 receptor (Homo sapiens) (P35367 whole entry, looked up): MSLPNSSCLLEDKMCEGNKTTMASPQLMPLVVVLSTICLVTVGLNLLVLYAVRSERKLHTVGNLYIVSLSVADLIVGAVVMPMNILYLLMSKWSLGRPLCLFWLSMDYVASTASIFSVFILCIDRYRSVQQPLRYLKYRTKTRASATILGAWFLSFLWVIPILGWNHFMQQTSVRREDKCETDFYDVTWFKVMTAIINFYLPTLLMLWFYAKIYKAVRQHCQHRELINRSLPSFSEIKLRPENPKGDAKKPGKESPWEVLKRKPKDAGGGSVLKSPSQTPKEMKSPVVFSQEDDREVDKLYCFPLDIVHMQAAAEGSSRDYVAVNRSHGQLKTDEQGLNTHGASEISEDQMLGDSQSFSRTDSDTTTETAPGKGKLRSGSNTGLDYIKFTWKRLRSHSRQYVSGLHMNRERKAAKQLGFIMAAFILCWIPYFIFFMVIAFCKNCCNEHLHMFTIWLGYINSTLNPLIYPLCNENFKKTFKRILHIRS

Take `CCCCc1cc2c(=O)cc(C(=O)O)[nH]c2c2c(=O)cc(C(=O)O)[nH]c12` [BUFROLIN]: in [1], the pEC50 – broadly, the negative decadic logarithm of the EC50, by convention in mol/L – is 7.89.

Take `O=C(O)c1cc(C(=O)O)c2c(n1)C(=O)C(=O)c1cc(C(=O)O)[nH]c1-2` [PYRROLOQUINOLINE QUINONE]: the negative-log IC50 (pIC50) – broadly, the negative decadic logarithm of the IC50, by convention in mol/L – was 6.24 in [2] and 7.52 in [4]. Besides, the negative-log EC50 (pEC50) in assay [3] was 7.15.

In the case of `COc1ccccc1-c1cc2cc(C(=O)O)c(=O)oc2cc1O`, the negative logarithm of the IC50 (pIC50) in assay [2] is 6.92; in assay [4], 4.75. The pEC50 in assay [3] is 4.62.

Take `COc1cccc(-c2cc3cc(C(=O)O)c(=O)oc3c3cc(C(=O)O)c(=O)oc23)c1`: the pIC50 in assay [2] is 6.77; in assay [4], 8.52. The negative-log EC50 (pEC50) in assay [3] is 7.82.

`O=C(O)c1cc2c(oc1=O)c(Br)cc1cc(-c3nnn[nH]3)c(=O)oc12`: the negative-log IC50 (pIC50) is 6.08 in [2], 7.80 in assay [9] and 7.74 in assay [4]. Further, the result in assay [5], in assay [6], in assay [8], in [10] and in assay [11] was inactive. Moreover, the pEC50 in assay [7] was 7.59; in [3] it was 7.74.

Regarding `COc1cccc(-c2cc3cc(C(=O)O)c(=O)oc3cc2O)c1`, the pIC50 is 5.65 in [2] and 5.86 in [4]. In assay [3], the negative-log EC50 (pEC50) was 5.80.

For `Cc1c2[nH]c(C(=O)O)cc(=O)c2cc2c(=O)cc(C(=O)O)[nH]c12`, the pIC50 in [2] is 6.10; in [9], 9.13; in [4], 8.70. Further, the result in assay [5], in [6], in assay [8], in assay [10] and in assay [11] was inactive. In addition, the values for the pEC50 in [7] and in assay [3] were 8.97 and 8.10, respectively.

With `O=C(O)c1cc2c(oc1=O)c(-c1ccc(F)cc1)cc1cc(C(=O)O)c(=O)oc12`, the negative logarithm of the IC50 (pIC50) in assay [2] was 5.99. Besides, the pEC50 in [3] is 7.48.

Consider `COc1ccc(-c2cc3cc(C(=O)O)c(=O)oc3c3cc(C(=O)O)c(=O)oc23)cc1`, for which the pIC50 in assay [2] was 6.33; in assay [9], 8.61; in [4] it was 8.15. Besides, the result in assay [5], in [6], in assay [8], in assay [10] and in [11] was inactive. For the same molecule, the figures for the pEC50 in assay [7] and in [3] were 8.16 and 7.70, respectively.

Take `COc1cc(C(=O)O)nc2c(C)c3nc(C(=O)O)cc(OC)c3cc12`: the values for the pIC50 in assay [2], in assay [9] and in assay [4] were 6.55, 8.21 and 7.19, respectively. The result in assay [5], in assay [6], in [8], in assay [10] and in [11] was inactive. The pEC50 was 8.09 in assay [7] and 7.00 in assay [3].

`CCCOc1ccccc1-c1nc2[nH]nnc2c(=O)[nH]1`: the outcome in [5], in assay [8] and in assay [10] was inactive.

Consider `Cc1c2nc(C(=O)O)cc(Cl)c2cc2c(Cl)cc(C(=O)O)nc12`, for which the pIC50 is 5.60 in [2], 8.45 in [9] and 7.82 in assay [4]. Moreover, the outcome in assay [5], in [6], in [8], in [10] and in assay [11] was inactive. For the same molecule, the values for the pEC50 in assay [7] and in assay [3] were 8.29 and 7.27, respectively.

`Cc1c2oc(=O)c(C(=O)O)cc2cc2cc(C(=O)O)c(=O)oc12`: the pIC50 is 6.46 in assay [2] and 7.38 in [4]. Moreover, the pEC50 in assay [3] is 6.85.

Consider `O=C(O)c1cc2cc(Br)c(O)cc2oc1=O`, for which, in assay [2], the negative logarithm of the IC50 (pIC50) was 6.89.

Take `O=C(O)c1cc2cc(-c3cccs3)c(O)cc2oc1=O`: the pIC50 in [2] is 6.80; in [4], 5.84. Besides, in [3], the pEC50 was 5.54.
